In ChEMBL document CHEMBL3862011, “Neuroprotective effects of benzyloxy substituted small molecule monoamine oxidase B inhibitors in Parkinson's disease” (Bioorg Med Chem, 2016):
Activity calls are given as the source filed them. The rule behind the calls is not given here.

Columns and labels:
PC-12 [1] = experiment: Neuroprotective activity against 6-OHDA-induced apoptosis in rat PC12 cells assessed as decrease in nuclear fragmentation at 20 uM after 24 hrs by Hoechst 33258 staining-based fluorescent inverted microscopic method; assay type: functional, cell-based
Outline: (§1)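 PC12 cells exposed to 6-OHDA or rotenone with test treatment were stained with Hoechst 33258 for 30 min, mounted on glass slides under cover slips, and examined by fluorescent inverted microscopy.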

PC-12 [2] = experiment: Neuroprotective activity against rotenone-induced apoptosis in rat PC12 cells assessed as late apoptotic cells at 10 uM after 24 hrs by 7-AAD/annexin V APC staining-based flow cytometric method (reference value: 9.9%); assay type: functional
PC-12 [3] = experiment: Neuroprotective activity against rotenone-induced apoptosis in rat PC12 cells assessed as late apoptotic cells at 5 uM after 24 hrs by 7-AAD/annexin V APC staining-based flow cytometric method (reference value: 9.9%); assay type: functional
PC-12 [4] = experiment: Neuroprotective activity against rotenone-induced apoptosis in rat PC12 cells assessed as viable cells at 20 uM after 24 hrs by 7-AAD/annexin V APC staining-based flow cytometric method (reference value: 39.3%); assay type: functional; conditions: PC-12, 24 h, read-out: Activity
PC-12 [5] = experiment: Neuroprotective activity against rotenone-induced toxicity in rat PC12 cells assessed as increase in cell viability after 24 hrs by phase-contrast microscopic method; assay type: functional, cell-based
Outline: (§2)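 PC12 cells were exposed to 5-40 μM test compound together with 40 μM 6-OHDA or 1 μM rotenone for 24 h. Viability was judged from phase-contrast images against untreated controls.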

Mus musculus [6] = experiment: Acute toxicity in Kunming mouse assessed as abnormal changes in food consumption at 2000 mg/kg measured for 14 days; assay type: organism-based; conditions: in vivo, 336 h
Outline: (§3)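 Kunming mice (20 ± 2 g), 10 per group, vehicle control group; fasted overnight, single oral dose in 0.5% CMC-Na suspension. Observed continuously for 4 h, intermittently to 24 h, then occasionally to day 14 for behaviour, mortality, food and water intake and body weight; sacrificed under ether on day 14.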

PC-12 [7] = experiment: Neuroprotective activity against 6-OHDA-induced apoptosis in rat PC12 cells assessed as late apoptotic cells at 40 uM after 24 hrs by 7-AAD/annexin V APC staining-based flow cytometric method (reference value: 4.4%); assay type: functional
PC-12 [8] = experiment: Neuroprotective activity against 6-OHDA-induced apoptosis in rat PC12 cells assessed as viable cells at 20 uM after 24 hrs by 7-AAD/annexin V APC staining-based flow cytometric method (reference value: […]); assay type: functional; conditions: PC-12, 24 h, read-out: Activity
PC-12 [9] = experiment: Neuroprotective activity against 6-OHDA-induced apoptosis in rat PC12 cells assessed as late apoptotic cells at 20 uM after 24 hrs by 7-AAD/annexin V APC staining-based flow cytometric method (reference value: 4.4%); assay type: functional
PC-12 [10] = experiment: Neuroprotective activity against 6-OHDA-induced toxicity in rat PC12 cells assessed as increase in cell viability after 24 hrs by phase-contrast microscopic method; assay type: functional, cell-based; outline: as §2
PC-12 [11] = experiment: Neuroprotective activity against rotenone-induced apoptosis in rat PC12 cells assessed as early apoptotic cells at 40 uM after 24 hrs by 7-AAD/annexin V APC staining-based flow cytometric method (reference value: 2.2%); assay type: functional
PC-12 [12] = experiment: Neuroprotective activity against rotenone-induced apoptosis in rat PC12 cells assessed as necrotic cells at 20 uM after 24 hrs by 7-AAD/annexin V APC staining-based flow cytometric method (reference value: 48.6%); assay type: functional
PC-12 [13] = experiment: Neuroprotective activity against rotenone-induced apoptosis in rat PC12 cells assessed as necrotic cells at 40 uM after 24 hrs by 7-AAD/annexin V APC staining-based flow cytometric method (reference value: 48.6%); assay type: functional
PC-12 [14] = experiment: Neuroprotective activity against rotenone-induced reactive oxygen species accumulation in rat PC12 cells after 24 hrs by DCFH-DA probe-based flow cytometric method; assay type: functional, cell-based
Outline: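 PC12 cells were seeded at 2×10^5 cells/well in six-well plates and cultured with or without various concentrations of test samples for 24 h. After washing, they were loaded with DCFH-DA for 30 min at 37 °C in the dark, washed and harvested. DCF fluorescence read by flow cytometry (ex 488/em 525 nm), reported as mean fluorescence intensity.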

[15] = Cytotoxicity against rat PC12 cells assessed as cell survival at 20 uM after 72 hrs by MTT assay relative to control; assay type: toxicity, PC-12; conditions: read-out: Survival
PC-12 [16] = experiment: Neuroprotective activity against rotenone-induced toxicity in rat PC12 cells assessed as increase in cell survival preincubated for 24 hrs followed by rotenone addition measured after 24 hrs by MTT assay; assay type: functional, cell-based
Outline: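 PC12 cells in RPMI-1640 with 10% FBS were seeded at 5×10^3 cells/well. After 24 h, compounds at 20 μM were added for 24 h at 37 °C, followed by 6-OHDA (40 μM) or rotenone (1 μM) for 24 h. Viability by MTT (570 nm, reference 630 nm), expressed as percent of untreated control. […] Mean ± SEM.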

PC-12 [17] = experiment: Neuroprotective activity against 6-OHDA-induced apoptosis in rat PC12 cells assessed as early apoptotic cells at 20 uM after 24 hrs by 7-AAD/annexin V APC staining-based flow cytometric method (reference value: 42.1%); assay type: functional
PC-12 [18] = experiment: Neuroprotective activity against rotenone-induced apoptosis in rat PC12 cells assessed as early apoptotic cells at 10 uM after 24 hrs by 7-AAD/annexin V APC staining-based flow cytometric method (reference value: 2.2%); assay type: functional
PC-12 [19] = experiment: Neuroprotective activity against 6-OHDA-induced apoptosis in rat PC12 cells assessed as early apoptotic cells at 10 uM after 24 hrs by 7-AAD/annexin V APC staining-based flow cytometric method (reference value: 42.1%); assay type: functional
PC-12 [20] = experiment: Neuroprotective activity against 6-OHDA-induced apoptosis in rat PC12 cells assessed as early apoptotic cells at 40 uM after 24 hrs by 7-AAD/annexin V APC staining-based flow cytometric method (reference value: 42.1%); assay type: functional
PC-12 [21] = experiment: Neuroprotective activity against rotenone-induced apoptosis in rat PC12 cells assessed as viable cells at 10 uM after 24 hrs by 7-AAD/annexin V APC staining-based flow cytometric method (reference value: 39.3%); assay type: functional; conditions: PC-12, 24 h, read-out: Activity
Mus musculus [22] = experiment: Acute toxicity in Kunming mouse assessed as reduction in body weight at 2000 mg/kg measured for 14 days; assay type: organism-based; conditions: in vivo, 336 h; outline: as §3
PC-12 [23] = experiment: Neuroprotective activity against rotenone-induced apoptosis in rat PC12 cells assessed as necrotic cells at 5 uM after 24 hrs by 7-AAD/annexin V APC staining-based flow cytometric method (reference value: 48.6%); assay type: functional
PC-12 [24] = experiment: Neuroprotective activity against rotenone-induced apoptosis in rat PC12 cells assessed as decrease in nuclear fragmentation at 20 uM after 24 hrs by Hoechst 33258 staining-based fluorescent inverted microscopic method; assay type: functional, cell-based; outline: as §1
[25] = Neuroprotective activity against rotenone-induced toxicity in rat PC12 cells assessed as cell survival at 20 uM preincubated for 24 hrs followed by rotenone addition measured after 24 hrs by MTT assay relative to control; assay type: functional; conditions: PC-12, read-out: Survival
Outline: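 PC12 cells seeded 5×10^3/well, after 24 h given compound at 20 μM for 24 h at 37 °C, then exposed to 6-OHDA (40 μM) or rotenone (1 μM) for 24 h. […] Mean ± SEM of three independent experiments.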

PC-12 [26] = experiment: Neuroprotective activity against rotenone-induced apoptosis in rat PC12 cells assessed as viable cells at 5 uM after 24 hrs by 7-AAD/annexin V APC staining-based flow cytometric method (reference value: 39.3%); assay type: functional; conditions: PC-12, 24 h, read-out: Activity

O=C1CCOc2cc(OCc3ccc(F)cc3)ccc21
Activity (PC-12 [1]): Active | Activity (PC-12 [2]): 16.1% | Activity (PC-12 [3]): 9.3% | viability at 20 µM (PC-12 [4]): 57.8% | Activity (PC-12 [5]): Dose-dependent effect | Activity (Mus musculus [6]): Non-Toxic | Activity (PC-12 [7]): 0.2% | viability at 20 µM (PC-12 [8]): 87.8% | Activity (PC-12 [9]): 0.3% | Activity (PC-12 [10]): Dose-dependent effect | Activity (PC-12 [11]): 2.9% | Activity (PC-12 [12]): 30.2% | Activity (PC-12 [13]): 25.8% | Activity (PC-12 [14]): Dose-dependent effect | viability at 72 h, 20 µM [15]: 94.5% | Activity (PC-12 [16]): Dose-dependent effect | Activity (PC-12 [17]): 10.8% | Activity (PC-12 [18]): 5% | Activity (PC-12 [19]): 22% | Activity (PC-12 [20]): 7% | viability at 10 µM (PC-12 [21]): 48% | Activity (Mus musculus [22]): Non-Toxic | Activity (PC-12 [23]): 33.2% | Activity (PC-12 [24]): Active | viability at 20 µM [25]: 126% | viability at 5 µM (PC-12 [26]): 54.2%
